Test results from ChEMBL document CHEMBL4813946, “Discovery of novel 4-azaaryl-N-phenylpyrimidin-2-amine derivatives as potent and selective FLT3 inhibitors for acute myeloid leukaemia with FLT3 mutations” (Eur J Med Chem, 2021).
pKi: −log10 of the molar value. The source made the active and inactive calls. No cut-off for these calls is given here.

Assays:
[1] = system: MV4-11; assay: Induction of apoptosis in human MV4-11 cells assessed as necrotic cells at 5 x GI50 concentration incubated for 24 hrs by annexin V-FITC and propidium iodide staining based flow cytometry (reference value: 0.75 %); assay type: functional
[2] = system: U-937; assay: Induction of apoptosis in human U937 cells assessed as necrotic cells at 10 x GI50 concentration incubated for 24 hrs by annexin V-FITC and propidium iodide staining based flow cytometry (reference value: 1.10 %); assay type: functional
[3] = system: U-937; assay: Induction of apoptosis in human U937 cells assessed as viable cells at 20 x GI50 concentration incubated for 24 hrs by annexin V-FITC and propidium iodide staining based flow cytometry (reference value: 85.68 %); assay type: functional
[4] = system: U-937; assay: Induction of apoptosis in human U937 cells assessed as viable cells at 1 x GI50 concentration incubated for 48 hrs by annexin V-FITC staining based flow cytometry (reference value: 86.25 %); assay type: functional
[5] = target: Receptor-type tyrosine-protein kinase FLT3 (Homo sapiens) (UniProt P36888); assay: Inhibition of FLT3-mediated signalling pathway in human MV4-11 cells assessed as increase in cleaved PARP expression upto 20 x GI50 concentration incubated for 6 hrs by western blot analysis; assay type: cell-based
Method in brief: (§1)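 Cells lysed in phosphate lysis buffer with protease inhibitors and protein quantified. Western blots probed phospho and total STAT5, AKT, ERK, S6RP and eIF4E, plus full-length and cleaved PARP and caspase-3, with β-actin as loading control. At least two independent experiments.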

[6] = system: U-937; assay: Induction of apoptosis in human U937 cells assessed as late apoptotic cells at 10 x GI50 concentration incubated for 24 hrs by annexin V-FITC and propidium iodide staining based flow cytometry (reference value: 10.30 %); assay type: functional
[7] = system: MV4-11; assay: Induction of apoptosis in human MV4-11 cells assessed as necrotic cells at 10 x GI50 concentration incubated for 24 hrs by annexin V-FITC and propidium iodide staining based flow cytometry (reference value: 0.75 %); assay type: functional
[8] = target: Cyclin-dependent kinase 1/cyclin B1 (Homo sapiens, UniProt P06493); assay: Inhibition of CDK1/cyclin B (unknown origin) using histone 1 protein substrate incubated for 120 mins measured after 40 mins incubation under dark by ADP-glo based luminescence assay; assay type: protein-complex assay
Sequence of Cyclin-dependent kinase 1/cyclin B1 (P06493 whole entry): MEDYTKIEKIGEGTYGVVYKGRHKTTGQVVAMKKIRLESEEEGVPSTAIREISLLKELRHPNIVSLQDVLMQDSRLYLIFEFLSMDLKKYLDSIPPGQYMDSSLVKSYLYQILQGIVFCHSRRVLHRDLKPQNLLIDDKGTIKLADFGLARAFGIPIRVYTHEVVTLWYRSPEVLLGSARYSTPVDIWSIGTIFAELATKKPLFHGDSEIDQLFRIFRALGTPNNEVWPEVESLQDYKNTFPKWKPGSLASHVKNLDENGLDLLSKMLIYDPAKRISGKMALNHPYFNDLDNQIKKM
Sequence of Cyclin-dependent kinase 1/cyclin B1 (P14635 whole entry, further chain): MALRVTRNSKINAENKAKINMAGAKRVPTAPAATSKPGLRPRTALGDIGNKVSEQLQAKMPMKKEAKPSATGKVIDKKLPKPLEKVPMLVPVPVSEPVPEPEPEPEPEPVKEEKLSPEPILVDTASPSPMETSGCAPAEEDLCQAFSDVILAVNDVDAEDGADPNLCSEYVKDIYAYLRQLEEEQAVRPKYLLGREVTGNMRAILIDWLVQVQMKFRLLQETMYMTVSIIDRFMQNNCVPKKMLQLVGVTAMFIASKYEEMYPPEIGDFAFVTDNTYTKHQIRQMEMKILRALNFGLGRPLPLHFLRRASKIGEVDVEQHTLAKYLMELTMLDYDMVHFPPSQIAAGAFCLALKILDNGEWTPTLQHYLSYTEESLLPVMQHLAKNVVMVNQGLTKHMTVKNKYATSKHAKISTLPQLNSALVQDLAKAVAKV
Method in brief: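 In-house ADP-Glo assay with 2 mM DMSO stocks. Kinases were CDK1/cyclin B at 1 nM, CDK2/cyclin E1 at 10 nM and CDK7/cyclin H/MAT1 at 40 nM. Substrate was histone 1 for CDK1 and CDK2, and a RNA pol II CTD peptide for CDK7. Compound at 8–10 concentrations, 1:3 serial, final DMSO 0.5%. Reactions ran 60–120 min at room temperature, then ADP-Glo reagent 40 min in the dark, then detection reagent 40 min, read by luminescence. Ki was derived from IC50 by Cheng-Prusoff.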

[9] = system: U-937; assay: Antiproliferative activity against human U-937 cells harboring wild type/low FLT3 assessed as reduction in cell viability after 72 hrs by resazurin assay; assay type: functional
Method in brief: (§2)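 Cells seeded and pre-incubated 24 h at 37 °C, 5% CO2, then given a five-fold dilution series of compound (from 10 mM DMSO stock) in medium, in triplicate. Resazurin added after 72 h exposure, 4 h in dark at 37 °C. Fluorescence read at 570/585 nm, normalised to DMSO vehicle. GI50 by non-linear regression; mean ± SD of at least two replicates.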

[10] = system: U-937; assay: Induction of apoptosis in human U937 cells assessed as early apoptotic cells at 1 x GI50 concentration incubated for 48 hrs by annexin V-FITC staining based flow cytometry (Rvb =2.78 %); assay type: functional
[11] = system: MV4-11; assay: Induction of apoptosis in human MV4-11 cells assessed as viable cells at 5 x GI50 concentration incubated for 48 hrs by annexin V-FITC and propidium iodide staining based flow cytometry (reference value: 91.87 %); assay type: functional
[12] = system: MV4-11; assay: Induction of apoptosis in human MV4-11 cells assessed as necrotic cells at 20 x GI50 concentration incubated for 24 hrs by annexin V-FITC and propidium iodide staining based flow cytometry (reference value: 0.75 %); assay type: functional
[13] = system: U-937; assay: Induction of apoptosis in human U937 cells assessed as late apoptotic cells at 1 x GI50 concentration incubated for 24 hrs by annexin V-FITC and propidium iodide staining based flow cytometry (reference value: 10.30 %); assay type: functional
[14] = target: Receptor-type tyrosine-protein kinase FLT3 (Homo sapiens, UniProt P36888, D835Y); assay: Inhibition of FLT3 D835Y mutant (unknown origin) incubated for 120 mins by ADP-glo based luminescence assay
[15] = system: U-937; assay: Induction of apoptosis in human U937 cells assessed as viable cells at 10 x GI50 concentration incubated for 24 hrs by annexin V-FITC and propidium iodide staining based flow cytometry (reference value: 86.80 %); assay type: functional
[16] = target: Receptor-type tyrosine-protein kinase FLT3 (Homo sapiens) (UniProt P36888); assay: Inhibition of FLT3-mediated signalling pathway in human U-937 cells assessed as inhibition of eIF4E phosphorylation upto 20 x GI50 concentration incubated for 6 hrs by western blot analysis; assay type: cell-based; method in brief: as §1
[17] = system: U-937; assay: Induction of apoptosis in human U937 cells assessed as late apoptotic cells at 10 x GI50 concentration incubated for 48 hrs by annexin V-FITC staining based flow cytometry (reference value: 9.82 %); assay type: functional
[18] = system: MV4-11; assay: Induction of apoptosis in human MV4-11 cells assessed as early apoptotic cells at 20 x GI50 concentration incubated for 24 hrs by annexin V-FITC and propidium iodide staining based flow cytometry (reference value: 2.12 %); assay type: functional
[19] = system: MV4-11; assay: Induction of apoptosis in human MV4-11 cells assessed as early apoptotic cells at 5 x GI50 concentration incubated for 48 hrs by annexin V-FITC and propidium iodide staining based flow cytometry (Rvb =1.08 %); assay type: functional
[20] = system: Jurkat; assay: Antiproliferative activity against human Jurkat cells harboring FLT3 knockout gene assessed as reduction in cell viability after 72 hrs by resazurin assay; assay type: functional; method in brief: as §2
[21] = system: MV4-11; assay: Induction of apoptosis in human MV4-11 cells assessed as early apoptotic cells at 1 x GI50 concentration incubated for 24 hrs by annexin V-FITC and propidium iodide staining based flow cytometry (reference value: 2.12 %); assay type: functional
[22] = system: U-937; assay: Induction of apoptosis in human U937 cells assessed as viable cells at 1 x GI50 concentration incubated for 24 hrs by annexin V-FITC and propidium iodide staining based flow cytometry (reference value: 86.80 %); assay type: functional
[23] = system: U-937; assay: Induction of apoptosis in human U937 cells assessed as early apoptotic cells at 20 x GI50 concentration incubated for 48 hrs by annexin V-FITC staining based flow cytometry (reference value: 2.78 %); assay type: functional
[24] = system: MV4-11; assay: Induction of apoptosis in human MV4-11 cells assessed as late apoptotic cells at 1 x GI50 concentration incubated for 24 hrs by annexin V-FITC and propidium iodide staining based flow cytometry (reference value: 12.45 %); assay type: functional
[25] = system: MV4-11; assay: Induction of apoptosis in human MV4-11 cells assessed as late apoptotic cells at 20 x GI50 concentration incubated for 24 hrs by annexin V-FITC and propidium iodide staining based flow cytometry (reference value: 12.45 %); assay type: functional
[26] = system: U-937; assay: Induction of apoptosis in human U937 cells assessed as early apoptotic cells at 1 x GI50 concentration incubated for 24 hrs by annexin V-FITC and propidium iodide staining based flow cytometry (Rvb =1.81 %); assay type: functional

CC(=O)N1CCN(c2ccc(Nc3nccc(-c4cn(C)c5ncccc45)n3)cc2)CC1
Activity [1]: 1.86%
Activity [2]: 1.4%
Activity [3]: 85.3%
Activity [4]: 87.16%
Activity [5]: Active
Activity [6]: 10.31%
Activity [7]: 2.13%
pKi [8]: < 5.30
GI50 [9]: > 10 µM
Activity [10]: 2.21%
Activity [11]: 86.83%
Activity [12]: 20.95%
Activity [13]: 7.98%
pKi [14]: 7.33
Activity [15]: 85.8%
inhibition [16]: Active
Activity [17]: 12.02%
Activity [18]: 3.51%
Activity [19]: 3.06%
GI50 [20]: > 10 µM
Activity [21]: 2.16%
Activity [22]: 88.19%
Activity [23]: 3.44%
Activity [24]: 14.35%
Activity [25]: 2.03%
Activity [26]: 2.41%
